S100A4 inh HTS: inhibitors of human S100A4 binding to myosin IIA peptide; inhibition, % at 10.7 µM; AID 652163; S100A4/TAMRA-MyoIIA peptide fluorescence polarization; 360,000 tested, 0.14% active; P26447;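 active means mean inhibition of at least 70% across replicates, with every replicate also reaching that level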
Target sequence (P26447 whole entry, looked up): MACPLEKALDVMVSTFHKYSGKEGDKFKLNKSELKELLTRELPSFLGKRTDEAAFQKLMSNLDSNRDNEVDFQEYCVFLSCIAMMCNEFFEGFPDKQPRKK
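Material: S100A4 monomer (human). Medium: Calcium-containing HEPES buffer, pH 7.2. Probe or stimulus: labelled myosin peptide probe, 5 nM. Compound dosing: one concentration per compound. Timing: polarization read 5 min after assay mix addition, stable 5–60 min. Benchmarks: DMSO as neutral control, TFP as positive control.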
CAL PDZ FP-1: blocks peptide binding to the human CAL PDZ domain; AID 602252; purified CAL PDZ, TMR-peptide fluorescence polarization, 1 h; 300,000 tested, 0.92% active; Q9HD26; inhibition, % at 24.9 µM;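 active means mean inhibition of at least 30% with at least half of replicates also reaching 30%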;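 further: 0% = DMSO neutral control and 100% = excess unlabeled competitor peptide PRC23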
ERAP1 inh: blocks human ERAP1 aminopeptidase activity. 340,000 tested, 0.15% active. Q9NZ08. recombinant ERAP1, Leu-AMC fluorescence, 60 min. inhibition, % at 10.7 µM;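 active means mean replicate inhibition of at least 30%, or all replicates individually reaching that 30% level; inactive means mean below 30% and not every replicate reaching it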;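 further: 0% = neutral control wells and 100% = L-leucinethiol positive control wells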
SIRT5 inh: sirtuin-5 (human) deacylase inhibition; Q9NXA8; Purified SirT5, succinyl-peptide AMC, trypsin-coupled fluorescence; 330,000 tested, 1.1% active; inhibition, % at 15 µM; in the data active means inhibition above about 15%
Target sequence (Q9NXA8 whole entry, looked up): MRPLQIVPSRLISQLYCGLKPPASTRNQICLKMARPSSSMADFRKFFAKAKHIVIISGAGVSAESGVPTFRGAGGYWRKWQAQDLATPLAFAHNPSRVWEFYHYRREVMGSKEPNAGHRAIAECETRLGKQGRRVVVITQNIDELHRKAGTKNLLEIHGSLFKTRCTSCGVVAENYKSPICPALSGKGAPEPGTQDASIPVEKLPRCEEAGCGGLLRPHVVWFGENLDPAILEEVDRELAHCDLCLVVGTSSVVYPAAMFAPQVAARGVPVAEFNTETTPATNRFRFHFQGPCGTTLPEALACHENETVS
DENV2 CPE: DENV2-induced cell death inhibition; DENV2-infected cells, cytopathic effect rescue, plate reader; CPE inhibition, % at 9.99 µM; 350,000 tested, 1.7% active; AID 651640; in the data active means CPE inhibition above about 20%, passing the limit was not always enough; tested in BHK-21 cells;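 further: 0% = median of neutral control wells and 100% = median of positive control wells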
CAL PDZ FP-2: inhibitors of human CAL PDZ peptide binding. Q9HD26. purified CAL PDZ, TMR-peptide fluorescence polarization, 1 h. inhibition, % at 20 µM. 330,000 tested, 0.02% active;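 active means highest replicate inhibition of at least 40%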;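 further: plate controls were DMSO neutral control wells for no effect and unlabeled competitor peptide control wells for full effect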
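Material – purified CerCALP PDZ construct · Detection – FP readout, S and P plane fluorescence · Measure – percent inhibition from loss of millipolarization · Controls – unlabelled peptide for full inhibition, DMSO wells as neutral · Probe or stimulus – TMR-labelled reporter peptide T*-PRC34 bound in PDZ groove · Times – 1 h at RT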
* marks the source's active call; other numbers are inactive results; ? = inconclusive; · = no result given. Sampled rows, rich in hits. Any-hit rate of the full collection: about 2.9%.

SMILES	S100A4 inh HTS	CAL PDZ FP-1	ERAP1 inh	SIRT5 inh	DENV2 CPE	CAL PDZ FP-2
COc1ccc(OC)c(S(=O)(=O)N2CCN(c3ncccn3)CC2)c1	-6.6	-5.8	-2.3	-6.1	-0.9	1.6
C/C=C/c1ccc2c(c1)O[C@@H](CN(C)Cc1ccccc1)[C@@H](C)CN([C@H](C)CO)S2(=O)=O	0.8	·	2.5	3.4	?	·
C[C@@H]1CN([C@H](C)CO)S(=O)(=O)c2ccc(-c3ccc(F)cc3)cc2O[C@@H]1CN(C)S(C)(=O)=O	-0.2	·	2.7	0.0	-7.8	·
Cc1ncc([N+](=O)[O-])n1Cc1ccccc1	-1.4	·	2.6	-1.7	50.5*	-0.7
O=C(OCC(=O)N1CCN(C(=O)c2ccco2)CC1)c1cc(S(=O)(=O)Nc2ccc(Cl)cc2)ccc1O	4.7	53.3*	5.9	-2.1	1.1	-2.4
Cc1noc(C)c1NC(=O)N(C)C[C@H]1Oc2c(NC(=O)CCCCCC(=O)Nc3ccccc3N)cccc2C(=O)N([C@@H](C)CO)C[C@H]1C	76.3*	·	3.4	3.2	9.8	·
C[C@H](CO)N1C[C@H](C)[C@@H](CN(C)CC2CCCCC2)Oc2c(NC(=O)Cc3ccccc3)cccc2C1=O	17.7	-0.5	-1.6	20.5*	-9.3	1.1
CCNC(=O)C[C@@H]1CC[C@H]2[C@@H](COC[C@@H](O)CN2S(=O)(=O)c2ccccc2F)O1	-5.1	·	10.8	2.9	23.0*	·
Cc1cccnc1NC(=O)c1ccc(S(=O)(=O)N2CCCCC2)cc1	2.6	-1.9	-2.1	2.2	-11.1	-1.2
COC(=O)[C@H]1[C@H](CO)[C@H]2Cn3c(ccc(C4=CCCCC4)c3=O)[C@H]2N1Cc1cccnc1	-13.4	·	0.0	-13.8	25.7*	·
C[C@@H]1CN([C@H](C)CO)C(=O)c2cccc(NC(=O)Nc3ccccc3)c2O[C@H]1CN(C)CC1CCCCC1	-9.1	·	0.1	1.7	11.9	·
O=C(O)CSc1ncnc2c1sc1nc(-c3ccccc3)c3c(c12)CCC3	-15.2	-15.5	-1.8	18.1*	11.5	-9.6
Cc1c(C(=O)Nc2ccccc2F)sc2ncn(CC(=O)N3CCOCC3)c(=O)c12	-0.5	-2.9	5.4	-1.1	52.1*	-1.2
CN1C(=S)SC(C)(C)C1/[N+]([O-])=C/c1cccnc1 (stereo unspecified)	·	122.7*	·	·	·	·
O=C(CNc1cccc(S(=O)(=O)N2CCOCC2)c1)Nc1cccc(Br)c1	-4.1	-23.6	-0.6	1.6	27.2*	-2.2
C[C@H](CO)N1C[C@H](C)[C@@H](CN(C)Cc2ccccc2)OCCCC[C@H](C)Oc2ccc(NS(=O)(=O)c3cn(C)cn3)cc2C1=O	-5.7	·	9.5	4.1	-7.3	·
COc1ccc(NC(=O)Nc2ccc3c(c2)C(=O)N([C@H](C)CO)C[C@H](C)[C@H](CN(C)S(=O)(=O)c2ccc(Cl)cc2)O3)cc1	-1.5	·	0.9	8.7	-14.4	·
CC=Cc1ccc2n(c1=O)C[C@@H]1[C@@H](CO)[C@H](C(=O)NCc3ccc(F)cc3)[C@H]2N1CC (mixture of isomers)	6.7	·	-2.1	3.3	-5.6	·
CO[C@@H]1CN(C)C(=O)c2ccc(NC(=O)c3ccc4c(c3)OCO4)cc2OC[C@H](C)N(CCC(F)(F)F)C[C@H]1C	-1.7	·	1.3	15.6*	-1.7	·
O=C(C[C@H]1CC[C@@H]2NC[C@H](O)COC[C@H]2O1)NCCc1ccccc1	-14.1	·	-1.8	-0.3	24.9*	·
O=C(CNc1cccc(S(=O)(=O)N2CCCC2)c1)Nc1cccc(Br)c1	1.8	-3.7	2.5	-3.7	?	-1.7
COc1ccc(NC(=O)N2C[C@H]3[C@@H](c4ccccc42)[C@@H](CO)N3C(=O)C2CCCC2)cc1	0.2	·	1.5	-2.3	3.0	·
Cc1ccc(Cn2c([N+](=O)[O-])cnc2C)cc1	·	-5.2	·	·	·	-4.3
CCC(=O)N1CCCCN2[C@H](CO)[C@@H](c3ccc(C#Cc4ccccc4F)cc3)[C@@H]2C1	-1.1	·	6.2	1.2	-3.1	·
COc1ccc(NC(=O)C#Cc2ccccc2)cc1	1.7	63.1*	-7.3	4.4	-4.7	1.2
Cc1cc2ccccn2c1C(=O)c1ccccc1Br	-7.3	-5.5	1.2	-0.1	41.7*	-9.1
CCC(=O)N1C[C@H](O)COC[C@H]2O[C@@H](CC(=O)NCc3ccc(Oc4ccccc4)cc3)CC[C@@H]21	-13.8	·	-5.0	3.7	91.5*	·

Screening data deposited in PubChem BioAssay by Broad Institute.
